Assay results published in ChEMBL document CHEMBL1268842, “Discovery of N-benzyl-2-[(4S)-4-(1H-indol-3-ylmethyl)-5-oxo-1-phenyl-4,5-dihydro-6H-[1,2,4]triazolo[4,3-a][1,5]benzodiazepin-6-yl]-N-isopropylacetamide, an orally active, gut-selective CCK1 receptor agonist for the potential treatment of obesity” (Bioorg Med Chem Lett, 2010).
≈ marks a conversion by molar mass, not a printed value. Calls of active or inactive are those of the source. No cut-off for these calls is given here.

Columns and labels:
[1] = Biliary clearance in Sprague-Dawley rat assessed as parent compound excretion into bile at 3 mg/kg, iv by HPLC/MS/MS analysis; format: ADME, organism-based; set-up: dose 3 mg/kg, route intravenous; conditions: read-out: Activity
[2] = Intrinsic clearance in human liver microsomes; format: ADME, Microsome
Rattus norvegicus [3] = experiment: Antiobesity activity in Sprague-Dawley rat assessed as reduction in spontaneous food intake at 6 mg/kg, po measured at 4 hrs; format: functional
How it was run: (§1)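 Rats were dosed orally at 6 mg/kg, as amorphous material unless stated or as a solid spray-dried dispersion (SDD). Spontaneous food intake was measured against vehicle at 4 h post-dose, and at 12 h where stated. Significance was P <0.05 versus vehicle unless noted.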

Mus musculus [4] = experiment: Induction of emptying of gallbladder in C57BL/6J mouse at 6 mg/kg, po measured at 24 hrs; format: functional
How it was run: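 Mice dosed orally; compound given as amorphous solid unless noted, with one analog in spray-dried dispersion formulation. Read-out is % gallbladder emptying after dosing.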

[5] = molecular target: T1, Cholecystokinin receptor type A (Rattus norvegicus, UniProt P30551); experiment: Agonist activity at rat CCK1 receptor expressed in CHO cells assessed as induction of calcium release by FLIPR assay; format: functional, cell-based
T1 sequence (P30551 whole entry): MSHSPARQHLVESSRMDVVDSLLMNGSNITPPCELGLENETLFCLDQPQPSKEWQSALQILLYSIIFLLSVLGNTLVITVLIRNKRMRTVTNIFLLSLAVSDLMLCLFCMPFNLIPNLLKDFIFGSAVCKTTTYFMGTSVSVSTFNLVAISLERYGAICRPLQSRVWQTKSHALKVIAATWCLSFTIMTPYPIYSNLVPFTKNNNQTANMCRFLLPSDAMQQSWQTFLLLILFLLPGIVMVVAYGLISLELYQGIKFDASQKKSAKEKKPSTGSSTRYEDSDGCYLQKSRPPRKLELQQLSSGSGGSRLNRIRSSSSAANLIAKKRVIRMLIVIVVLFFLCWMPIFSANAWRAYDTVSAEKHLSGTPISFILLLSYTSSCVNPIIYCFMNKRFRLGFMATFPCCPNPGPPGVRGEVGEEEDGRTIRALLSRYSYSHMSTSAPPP
How it was run: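 Calcium release was measured by FLIPR at the rat CCK1 receptor to give EC50. Values are mean ± standard error of at least two independent experiments.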

[6] = molecular target: T2, Cholecystokinin receptor type A (Homo sapiens, UniProt P32238); experiment: Displacement of [125I]CCK8 from human CCK1 receptor expressed in CHO cells; format: cell-based
T2 sequence (P32238 whole entry): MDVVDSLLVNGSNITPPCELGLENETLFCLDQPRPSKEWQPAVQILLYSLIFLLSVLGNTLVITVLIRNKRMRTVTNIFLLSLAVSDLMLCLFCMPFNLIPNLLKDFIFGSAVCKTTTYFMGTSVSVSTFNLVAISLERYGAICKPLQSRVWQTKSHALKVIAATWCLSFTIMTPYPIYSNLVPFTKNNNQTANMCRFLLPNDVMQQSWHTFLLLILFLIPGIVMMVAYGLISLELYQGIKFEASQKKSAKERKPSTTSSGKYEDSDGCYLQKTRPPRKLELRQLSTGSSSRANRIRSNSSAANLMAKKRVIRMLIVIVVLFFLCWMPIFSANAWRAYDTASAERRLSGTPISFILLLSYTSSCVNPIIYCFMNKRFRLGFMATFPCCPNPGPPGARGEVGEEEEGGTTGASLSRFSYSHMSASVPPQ
How it was run: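 Binding IC50 at the human CCK1 receptor. Values are mean ± standard error of at least three independent experiments.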

[7] = molecular target: T2, Cholecystokinin receptor type A; experiment: Agonist activity at human CCK1 receptor expressed in CHO cells assessed as induction of calcium release by FLIPR assay; format: functional, cell-based
How it was run: (§2)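 Calcium release was measured by FLIPR at the human CCK1 receptor. EC50 and efficacy were expressed as % agonism versus CCK-8. Values are mean ± standard error of at least three independent experiments.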

Mus musculus [8] = experiment: Induction of emptying of gallbladder in C57BL/6J mouse at 6 mg/kg, po measured at 1 hr; format: functional
How it was run: (§3)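 Mouse gallbladder emptying model. Compounds were given orally, as amorphous material unless noted or as an SDD formulation where stated. Gallbladder emptying (%) was read at 1 h after 6 mg/kg. Gallbladder refilling was assessed at 24 h.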

[9] = molecular target: T1, Cholecystokinin receptor type A; experiment: Displacement of [125I]CCK8 from rat CCK1 receptor expressed in CHO cells; format: cell-based
How it was run: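 Binding IC50 at the rat CCK1 receptor. Values are mean ± standard error of at least two independent experiments.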

[10] = molecular target: T3, Cholecystokinin receptor type A (Homo sapiens) (UniProt P32238); experiment: Agonist activity at human CCK1 receptor expressed in CHO cells assessed as induction of calcium release by FLIPR assay relative to CCK8; format: functional, cell-based; how it was run: as §2
T3 sequence (whole entry): T2 sequence (P32238 whole entry)

[11] = Kinetic solubility of the compound at pH 6.5; format: physicochemical; conditions: buffer
[12] = Lipophilicity, log D of the compound at pH 7.4; format: physicochemical; conditions: buffer
[13] = Cmax in Sprague-Dawley rat at 6 mg/kg, po by HPLC/MS/MS analysis; format: ADME, organism-based; set-up: dose 6 mg/kg, route oral; conditions: in vivo
How it was run: (§4)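 Male Sprague-Dawley rats, n of 3, given a single 3.0 mg/kg iv dose or 6.0 mg/kg po dose. Plasma exposure was followed over time. Values are mean with standard deviation.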

Rattus norvegicus [14] = species: Rattus norvegicus; conditions: Sprague-Dawley, 6 mg/kg
Rattus norvegicus [15] = experiment: fCmax in Sprague-Dawley rat at 6 mg/kg, po by HPLC/MS/MS analysis; format: ADME, organism-based; set-up: dose 6 mg/kg, route oral; conditions: in vivo; how it was run: as §4
[16] = Volume of distribution at steady state in Sprague-Dawley rat at 3 mg/kg, iv by HPLC/MS/MS analysis; format: ADME, organism-based; set-up: dose 3 mg/kg, route intravenous; conditions: in vivo, read-out: Vdss; how it was run: as §4
[17] = AUC (0 to tlast) in Sprague-Dawley rat at 3 mg/kg, iv by HPLC/MS/MS analysis; format: ADME, organism-based; set-up: dose 3 mg/kg, route intravenous; conditions: plasma; how it was run: as §4
[18] = molecular target: T4, Gastrin/cholecystokinin type B receptor (Homo sapiens) (UniProt P32239); experiment: Agonist activity at CCK2 receptor by [35S]GTPgammaS binding assay; format: functional
T4 sequence (whole entry): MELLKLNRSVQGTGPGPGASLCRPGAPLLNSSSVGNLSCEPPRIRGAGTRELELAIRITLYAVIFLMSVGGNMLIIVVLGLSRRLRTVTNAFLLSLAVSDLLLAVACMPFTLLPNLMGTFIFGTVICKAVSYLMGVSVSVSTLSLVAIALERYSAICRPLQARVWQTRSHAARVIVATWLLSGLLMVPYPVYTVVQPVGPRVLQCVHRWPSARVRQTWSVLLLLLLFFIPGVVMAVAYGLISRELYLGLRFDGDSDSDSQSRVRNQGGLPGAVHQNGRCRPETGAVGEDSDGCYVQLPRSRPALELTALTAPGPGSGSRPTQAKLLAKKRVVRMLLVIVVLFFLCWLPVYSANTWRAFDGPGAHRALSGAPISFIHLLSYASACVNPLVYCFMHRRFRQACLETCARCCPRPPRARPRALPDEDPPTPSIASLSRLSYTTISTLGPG

Rattus norvegicus [19] = experiment: Antiobesity activity in Sprague-Dawley rat assessed as reduction in spontaneous food intake at 6 mg/kg, po measured at 4 hrs relative to vehicle; format: functional; set-up: scale not given: the % may be the effect or the level left; how it was run: as §1
Mus musculus [20] = experiment: Induction of emptying of gallbladder in C57BL/6J mouse at 6 mg/kg, po administered via SDD formulation measured at 1 hr; format: functional; how it was run: as §3
Rattus norvegicus [21] = experiment: Antiobesity activity in Sprague-Dawley rat assessed as reduction in spontaneous food intake at 6 mg/kg, po measured at 4 hrs in presence of 20 mg/kg CCK1R antagonist lorglumide relative to vehicle; format: functional
[22] = Plasma clearance in Sprague-Dawley rat at 3 mg/kg, iv by HPLC/MS/MS analysis; format: ADME, organism-based; set-up: dose 3 mg/kg, route intravenous; how it was run: as §4
Rattus norvegicus [23] = experiment: Tmax in Sprague-Dawley rat at 6 mg/kg, po by HPLC/MS/MS analysis; format: ADME, organism-based; set-up: dose 6 mg/kg, route oral; conditions: in vivo; how it was run: as §4
Rattus norvegicus [24] = experiment: Antiobesity activity in Sprague-Dawley rat assessed as reduction in spontaneous food intake at 6 mg/kg, po administered via SDD formulation measured at 4 hrs; format: functional; how it was run: as §1
[25] = Half life in Sprague-Dawley rat at 3 mg/kg, iv by HPLC/MS/MS analysis; format: ADME, organism-based; set-up: dose 3 mg/kg, route intravenous; conditions: in vivo; how it was run: as §4
[26] = molecular target: T4, Gastrin/cholecystokinin type B receptor (Homo sapiens); experiment: Agonist activity at CCK2 receptor assessed as calcium mobilization by FLIPR assay; format: functional
[27] = Blood clearance predicted from rat liver microsomes; conditions: whole blood
[28] = AUC (0 to tlast) in Sprague-Dawley rat at 6 mg/kg, po by HPLC/MS/MS analysis; format: ADME, organism-based; set-up: dose 6 mg/kg, route oral; conditions: plasma; how it was run: as §4
Rattus norvegicus [29] = experiment: Biliary clearance in Sprague-Dawley rat at 3 mg/kg, iv by HPLC/MS/MS analysis; format: ADME, organism-based; set-up: dose 3 mg/kg, route intravenous; conditions: in vivo
[30] = Oral bioavailability in Sprague-Dawley rat at 6 mg/kg by HPLC/MS/MS analysis; format: ADME, organism-based; conditions: in vivo; how it was run: as §4

| SMILES | CLint scaled [2] | inhibition in vivo at 6 mg/kg (Rattus norvegicus [3]) | EC50 [5] | IC50 [6] | EC50 [7] | Activity (Mus musculus [8]) | IC50 [9] | Activity [10] | solubility kinetic [11] | logD ([12]; read-out: logD) | Activity [18] | Activity [26] | also measured |
| --- | --- | --- | --- | --- | --- | --- | --- | --- | --- | --- | --- | --- | --- |
| CC(C)N(C(=O)CN1C(=O)[C@H](NC(=O)Nc2cccc(C(=O)O)c2)C(=O)N(c2ccccc2)c2ccccc21)c1ccccc1 | < 8 mL/min/kg | 52% | 63.8 nM | 131 nM | 283 nM | 82% | 52.6 nM | 62.8% | 499 µM (≈ 302 µg/mL) | 1.09 |  |  | dose excreted [1]: 65%; Activity (Mus musculus [4]): 91.4% |
| CC(C)N(Cc1ccccc1)C(=O)CN1C(=O)[C@@H](Cc2c[nH]c3ccccc23)c2nnc(-c3ccccc3)n2-c2ccccc21 [CE-326597] | 199 mL/min/kg |  |  |  |  |  |  | 53% | 0.94 µM (≈ 0.559 µg/mL) |  | inactive | inactive | Cmax [13]: 14.6 ng/mL; inhibition (Rattus norvegicus [14]): Active; fCmax (Rattus norvegicus [15]): 0.98 nM; Vd [16]: 3.7 L/kg; AUC(0-t) [17]: 1190 ng·h/mL; Activity (Rattus norvegicus [19]): -56%; Activity (Mus musculus [20]): 91%; inhibition (INH) (Rattus norvegicus [21]): 2.4%; clearance [22]: 41.7 mL/min/kg; Tmax (Rattus norvegicus [23]): 1.33 h; inhibition in vivo at 6 mg/kg (Rattus norvegicus [24]): 56%; half-life [25]: 1.37 h; clearance [27]: 47 mL/min/kg; AUC(0-t) [28]: 42.5 ng·h/mL; CL_biliary (Rattus norvegicus [29]): 0.0277 mL/min/kg; bioavailability [30]: 1%; logD [12]: 3.39 |
| CC(C)N(Cc1ccccc1)C(=O)CN1C(=O)C(Cc2n[nH]c3ccccc23)c2nnc(-c3ccccc3)n2-c2ccccc21 (stereo unspecified) | 39.5 mL/min/kg | 43% | 481 nM | 48.5 nM | 522 nM | 86.3% | 21 nM | 72.3% | 2.26 µM (≈ 1.35 µg/mL) | 3.16 | inactive | inactive |  |
